≈ marks a conversion by molar mass, not a printed value. Calls of active or inactive are those of the source. The rule behind the calls is not given here.
Experiments:
[1] = tested on: Mycobacterium tuberculosis; experiment: Growth inhibition of Mycobacterium tuberculosis H37Rv exposed to plasma from BALB/c mouse treated with 300 mg/kg, po administered through microemulsion vehicle as single oral dose per gavage after 0.3 hrs by Resazurin microtiter assay; format: functional; conditions: read-out: GI
Outline: (§1)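 The microemulsion was 10% cholesterol, 10% phosphatidylcholine/sodium oleate/polyoxyl 40 hydrogenated castor oil (3:6:8) and 80% phosphate buffer pH 7.4. Plasma taken at 0.3, 1, 2 or 4 h was tested by REMA for % Mtb growth inhibition, and plasma level was estimated against the in-vitro REMA MIC.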

[2] = tested on: Mycobacterium tuberculosis; experiment: Downregulation of hspR gene in Mycobacterium tuberculosis H37Rv at 2 times MIC90 after 4 hrs by microarray analysis; format: functional
Mus musculus [3] = experiment: Toxicity in BALB/c mouse assessed as change in heart weight at 200 mg/kg, po qd administered via gavage after 10 days; format: organism-based; conditions: in vivo, 240 h
Outline: (§2)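 Mice given one daily oral gavage dose of 200 mg/kg body weight for 10 days with daily behavioural monitoring (hippocratic screening); heart, lung, spleen, kidney and liver weights compared with controls by ANOVA and Dunnett's test, p < 0.05.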

[4] = n-Octanol/water partition coefficient, log P of the compound by HPLC analysis; format: physicochemical
Outline: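 Log P from n-octanol/water partition coefficient determined by HPLC method.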

Cytochrome P450 3A4 = Cytochrome P450 3A4 (Homo sapiens, UniProt P08684); experiment: Inhibition of CYP3A4 in human liver microsomes in presence of NADPH by LC-MS/MS analysis; format: ADME
Sequence of Cytochrome P450 3A4 (P08684 whole entry): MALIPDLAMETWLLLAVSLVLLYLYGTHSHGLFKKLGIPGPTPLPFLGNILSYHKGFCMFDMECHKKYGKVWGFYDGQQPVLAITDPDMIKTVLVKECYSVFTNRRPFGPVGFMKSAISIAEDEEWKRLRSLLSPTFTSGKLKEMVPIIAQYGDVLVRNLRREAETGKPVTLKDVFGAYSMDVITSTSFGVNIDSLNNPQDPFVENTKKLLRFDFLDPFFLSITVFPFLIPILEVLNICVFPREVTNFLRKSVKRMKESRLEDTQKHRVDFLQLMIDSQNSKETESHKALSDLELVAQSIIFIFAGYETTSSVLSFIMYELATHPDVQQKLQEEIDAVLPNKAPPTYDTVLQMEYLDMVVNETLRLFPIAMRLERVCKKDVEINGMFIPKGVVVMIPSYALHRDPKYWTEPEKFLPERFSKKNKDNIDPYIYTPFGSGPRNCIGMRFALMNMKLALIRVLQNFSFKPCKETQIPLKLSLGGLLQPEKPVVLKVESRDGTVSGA

[5] = tested on: Mycobacterium tuberculosis; experiment: Antitubercular activity against Mycobacterium tuberculosis H37Rv ATCC 27294 under acidic pH 6 condition; format: functional
[6] = tested on: Mycobacterium tuberculosis; experiment: Antitubercular activity against Mycobacterium tuberculosis H37Rv ATCC 27294 under normal pH 6.8 condition; format: functional
[7] = Stability of the compound in PBS assessed as parent compound remaining at pH 7.4 after 24 hrs by HPLC-UV analysis; format: physicochemical; conditions: read-out: Stability
Mus musculus [8] = experiment: Toxicity in BALB/c mouse assessed as change in lung weight at 200 mg/kg, po qd administered via gavage after 10 days; format: organism-based; conditions: in vivo, 240 h; outline: as §2
[9] = Chemical stability in PBS at pH 5.5 assessed as drug degradation after 10 hrs by HPLC-UV analysis; format: physicochemical; conditions: read-out: Drug degradation
[10] = tested on: Mycobacterium tuberculosis; experiment: Upregulation of ribosomal protein gene in Mycobacterium tuberculosis H37Rv at 2 times MIC90 after 4 hrs by microarray analysis; format: functional
[11] = tested on: Mycobacterium tuberculosis; experiment: Antitubercular activity against Mycobacterium tuberculosis Erdman infected in BALB/c mouse at 200 mg/kg, po qd dosed via gavage starting at 10 days post-infection and terminated at 29 day post-infection for 5 consecutive days each week and measured 3 day wash-out period at 31 day-postinfection; format: functional, organism-based
Outline: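 Drug in cholesterol/phospholipid microemulsion was given by oral gavage (200 μL) once daily, 5 days/week, from day 10 to day 29 post-infection; n = 7/group. After a 3-day washout, lungs were homogenized in HBSS-Tween at day 31 and plated on Middlebrook 7H11 for CFU.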

[12] = Stability of the compound in PBS assessed as parent compound remaining at pH 5.5 after 24 hrs by HPLC-UV analysis; format: physicochemical; conditions: read-out: Stability
Mus musculus [13] = experiment: Hepatotoxicity in BALB/c mouse assessed as change in alanine aminotransferase level in plasma at 200 mg/kg, po qd administered via gavage after 10 days; format: toxicity, organism-based; conditions: in vivo, 240 h
[14] = tested on: Mycobacterium tuberculosis; experiment: Up-regulation of […] gene EF-Tu in Mycobacterium tuberculosis H37Rv at 2 times MIC90 after 4 hrs by microarray analysis; format: functional
[15] = tested on: Mycobacterium tuberculosis; experiment: Antitubercular activity against Mycobacterium tuberculosis H37Rv ATCC 27294 in presence of 10% fetal bovine serum; format: functional
[16] = Apparent permeability from basolateral to apical side in human Caco2 cells by LC-MS/MS analysis; format: ADME, cell-based; conditions: caco-2
Outline: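 Caco-2 monolayer permeability measured in both directions (apical-to-basolateral and basolateral-to-apical); result given as apparent permeability coefficient Papp in cm/s.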

[17] = tested on: Mycobacterium tuberculosis; experiment: Antitubercular activity against Mycobacterium tuberculosis H37Rv ATCC 27294 in presence of 4% fetal bovine serum; format: functional
Escherichia coli = experiment: Antimicrobial activity against Escherichia coli ATCC 25922 at 200 uM incubated for 16 hrs; format: functional
Candida albicans = experiment: Antimicrobial activity against Candida albicans ATCC 10231 at 200 uM incubated for 48 hrs; format: functional
[18] = tested on: Mycobacterium tuberculosis; experiment: Growth inhibition of Mycobacterium tuberculosis H37Rv exposed to plasma from BALB/c mouse treated with 300 mg/kg, po administered through microemulsion vehicle as single oral dose per gavage after 1 hr by Resazurin microtiter assay; format: functional; conditions: read-out: GI; outline: as §1
Staphylococcus aureus = experiment: Antimicrobial activity against Staphylococcus aureus ATCC 29213 at 200 uM incubated for 16 hrs; format: functional
[19] = tested on: Mycobacterium tuberculosis; experiment: Growth inhibition of Mycobacterium tuberculosis H37Rv exposed to plasma from BALB/c mouse treated with 300 mg/kg, po administered through microemulsion vehicle as single oral dose per gavage after 2 hrs by Resazurin microtiter assay; format: functional; conditions: read-out: GI; outline: as §1
MRC5 = experiment: Cytotoxicity against human MRC5 cells assessed as reduction in cell viability after 24 hrs by fluorescence assay; format: cell-based; conditions: MRC5, 24 h
Outline: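 MRC-5 human lung fibroblasts; cytotoxicity reported as IC50.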

[20] = Chemical stability in PBS at pH 7.4 assessed as drug degradation after 10 hrs by HPLC-UV analysis; format: physicochemical; conditions: read-out: Drug degradation
Mus musculus [21] = experiment: Hepatotoxicity in BALB/c mouse assessed as change in liver morphology at 200 mg/kg, po qd administered via gavage after 10 days by hematoxylin and eosin staining based analysis; format: toxicity, organism-based; conditions: in vivo, 240 h
Outline: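 BALB/c mice dosed orally by gavage once daily at 200 mg/kg; liver and kidney sections stained with H&E and examined for tissue morphology.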

Mus musculus [22] = experiment: Toxicity in BALB/c mouse assessed as change in spleen weight at 200 mg/kg, po qd administered via gavage after 10 days; format: organism-based; conditions: in vivo, 240 h; outline: as §2
Mus musculus [23] = experiment: Toxicity in BALB/c mouse assessed as change in kidney weight at 200 mg/kg, po qd administered via gavage after 10 days; format: organism-based; conditions: in vivo, 240 h; outline: as §2
[24] = tested on: Mycobacterium tuberculosis; experiment: Bactericidal activity against Mycobacterium tuberculosis H37Rv ATCC 27294 assessed as colony forming units at 41.24 uM after 48 hrs by time kill analysis; format: functional
Outline: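 Time–kill: H37Rv ATCC 27294 exposed to drug at 41.24 μM, alongside INH 0.72 μM, RMP 0.01 μM and MOX 0.88 μM; log10 CFU/mL followed over days. Counts are the mean of three independent assays, ± SD.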

[25] = tested on: Mycobacterium tuberculosis; experiment: Up-regulation of […] gene EF-G in Mycobacterium tuberculosis H37Rv at 2 times MIC90 after 4 hrs by microarray analysis; format: functional
Mus musculus [26] = experiment: Toxicity in BALB/c mouse assessed as change in liver weight at 200 mg/kg, po qd administered via gavage after 10 days; format: organism-based; conditions: in vivo, 240 h; outline: as §2
[27] = tested on: Mycobacterium tuberculosis; experiment: Down-regulation of HSP gene in Mycobacterium tuberculosis H37Rv at 2 times MIC90 after 4 hrs by microarray analysis; format: functional
[28] = tested on: Mycobacterium tuberculosis; experiment: Antitubercular activity against Mycobacterium tuberculosis H37Rv ATCC 27294 infected in mouse J774A.1 cells at 1.46 to 23.86 ug/ml after 3 days relative to control; format: functional

With `O=C(N/N=C/c1ccc2no[n+]([O-])c2c1)c1ccncc1` the inhibition in vivo at 300 mg/kg [1] was 65.7%, the Activity [2] was “Active” and the Activity (Mus musculus [3]) was “Non-Toxic”. The logP [4] was 1.5, the IC50 (Cytochrome P450 3A4) was over 20 µM and the MIC90 [5] was 3.41 µM (≈ 0.966 µg/mL). For the same compound, the MIC90 [6] was 5.47 µM (≈ 1.55 µg/mL), the remaining at 24 h [7] was 75% and the Activity (Mus musculus [8]) was “Non-Toxic”. For the same compound, the degraded at 10 h [9] was 20%, the Activity [10] was “Active” and the Activity [11] was “inactive”. For the same compound, the remaining at 24 h [12] was 67%, the Activity (Mus musculus [13]) was “Non-Toxic” and the Activity [14] was “Active”. The MIC90 [15] was 11.8 µM, the Papp [16] was 3.9 ×10⁻⁶ cm/s and the MIC90 [17] was 9.81 µM. For the same compound, the Activity (Escherichia coli) was “inactive”, the Activity (Candida albicans) was “inactive” and the inhibition in vivo at 300 mg/kg [18] was 79%. The Activity (Staphylococcus aureus) was “inactive”, the inhibition in vivo at 300 mg/kg [19] was 76% and the IC50 (MRC5) was 519 µM. The degraded at 10 h [20] was 20%, the Activity (Mus musculus [21]) was “Non-Toxic” and the Activity (Mus musculus [22]) was “Non-Toxic”. The Activity (Mus musculus [23]) was “Non-Toxic”, the Activity [24] was 6.7 log10CFU/ml and the Activity [25] was “Active”. For the same compound, the Activity (Mus musculus [26]) was “Non-Toxic”, the Activity [27] was “Active” and the “inhibition (INH)” value [28] was 90%.

Source: ChEMBL document CHEMBL4028867, “Design, Synthesis, and Characterization of N-Oxide-Containing Heterocycles with in Vivo Sterilizing Antitubercular Activity” (J Med Chem, 2017)
